ChEMBL document CHEMBL1141909, “3-Arylidene-1-(4-nitrophenylmethylene)-3,4-dihydro-1H-naphthalen-2-ones and related compounds displaying selective toxicity and reversal of multidrug resistance in neoplastic cells” (2005)

Assays:
[1] = Concentration for 50% cytotoxicity towards malignant cells expressed in HSG neoplastic cell line; format: functional; details: Homo sapiens
Method in brief: (§1)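 Human oral squamous carcinoma HSC-2 and HSC-3 and submandibular gland carcinoma HSG cells were grown in DMEM with 10% heat-inactivated FBS. Near-confluent cells were exposed to various compound concentrations for 24 h. Viable cells were read by MTT (absorbance of stained lysate at 540). CC50 came from dose-response curves as the mean of duplicates.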

[2] = Effect of compound on multidrug resistance in murine L-5178 cells at 40 ug/ml concentration; expressed as fluorescence activity ratio (treated/untreated cells); format: functional, Mus musculus
[3] = Effect of compound on multidrug resistance in colon320 neoplasm cells at 4 ug/ml concentration; expressed as fluorescence activity ratio (treated/untreated cells); format: functional, Homo sapiens
[4] = Effect of compound on multidrug resistance in colon320 neoplasm cells at 40 ug/ml concentration; expressed as fluorescence activity ratio (treated/untreated cells); format: functional, Homo sapiens
[5] = Effect of compound on multidrug resistance in murine L-5178 cells at 4 ug/ml concentration; expressed as fluorescence activity ratio (treated/untreated cells); format: functional, Mus musculus
[6] = Selectivity index of compound towards human malignant cell lines; format: functional
HL-60 = assay: Concentration for 50% cytotoxicity towards malignant cells expressed in HL-60 neoplastic cell line; format: functional; details: Homo sapiens
Method in brief: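 Human promyelocytic leukaemia HL-60 cells were grown in RPMI1640 with 10% FBS and exposed to various compound concentrations for 24 h. Viable cell number was counted by trypan blue exclusion. CC50 was taken from dose-response curves, mean of duplicate determinations.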

[7] = Concentration for 50% cytotoxicity towards malignant cells expressed in HSC-2 neoplastic cell line; format: functional; details: Homo sapiens; method in brief: as §1
HSC-3 = assay: Concentration for 50% cytotoxicity towards malignant cells expressed in HSC-3 neoplastic cell line; format: functional; details: Homo sapiens; method in brief: as §1
[8] = Concentration for 50% cytotoxicity towards nonmalignant cells expressed in HPC normal pulp cells; details: Homo sapiens
[9] = Concentration for 50% cytotoxicity towards nonmalignant cells expressed in HGF normal gingival fibroblasts; details: Homo sapiens
[10] = Concentration for 50% cytotoxicity towards nonmalignant cells expressed in HPLF normal periodontal ligament fibroblasts; details: Homo sapiens
[11] = Effect of compound on multidrug resistance in murine L-5178 cells at 10 ug/ml concentration; expressed as fluorescence activity ratio (treated/untreated cells); format: functional, Mus musculus

Row | Structure (SMILES) | CC50 [1] [µM] | Effect [2] | Effect [3] | Effect [4] | Effect [5] | SI [6] | CC50 (HL-60) [µM] | CC50 [7] [µM] | CC50 (HSC-3) [µM] | CC50 [8] [µM] | CC50 [9] [µM] | CC50 [10] [µM] | Effect [11]
1 | COc1cc(/C=C2\Cc3ccccc3/C(=C\c3ccc([N+](=O)[O-])cc3)C2=O)cc(OC)c1OC | 3 | 120 | 10.9 | 13 | 134 | > 229 | 0.55 | 0.55 | 2.9 | > 400 | > 400 | > 400 | 
2 | COc1ccc(CCN(C)CCCC(C#N)(c2ccc(OC)c(OC)c2)C(C)C)cc1OC (configuration not stated) [VERAPAMIL] |  |  |  |  |  |  |  |  |  |  |  |  | 38.2
3 | COc1cc(/C=C2\Cc3ccccc3/C(=C\c3ccc([N+](=O)[O-])cc3)C2=O)ccc1O | 5.8 | 123 | 3.38 | 6.2 | 51.8 | 15 | 0.95 | 1.45 | 3.8 | 83 | 33 | 21 | 
4 | O=C1/C(=C/c2ccc3c(c2)OCO3)Cc2ccccc2/C1=C\c1ccc([N+](=O)[O-])cc1 | 5 | 3.87 | 1.95 | 2.27 | 3.27 | > 92 | 2.2 | 2.6 | 7.6 | > 400 | > 400 | > 400 | 
5 | COc1ccc(/C=C2\Cc3ccccc3/C(=C\c3ccc([N+](=O)[O-])cc3)C2=O)cc1OC | 4.4 | 55.9 | 7.19 | 11.4 | 44.1 | > 159 | 0.56 | 0.92 | 4.2 | > 400 | > 400 | > 400 | 
6 | COc1cc(/C=C2\CCC/C(=C\c3ccc([N+](=O)[O-])cc3)C2=O)ccc1O | 11 | 0.83 | 1.98 | 1.13 | 1.5 | > 44 | 3.4 | 2.8 | 5.2 | > 400 | 165 | 171 | 
7 | COc1ccc(/C=C2\CCC/C(=C\c3ccc([N+](=O)[O-])cc3)C2=O)cc1 | > 400 | 0.82 | 0.5 | 0.58 | 0.76 | ~1 | > 400 | > 400 | > 400 | > 400 | > 400 | > 400 | 
8 | COc1cccc2c1C(=O)c1c(O)c3c(c(O)c1C2=O)C[C@@](O)(C(=O)CO)C[C@@H]3O[C@H]1C[C@H](N)[C@H](O)[C@H](C)O1 [DOXORUBICIN] | 1.9 |  |  |  |  | > 235 | 0.47 | 0.68 | 2.9 | 414 | 233 | > 400 | 
9 | O=C1/C(=C/c2ccc(O)cc2)CCC/C1=C\c1ccc([N+](=O)[O-])cc1 | > 400 | 0.97 | 1.15 | 0.6 | 0.94 | ~3.8 | 4.4 | 8.1 | 13 | > 400 | > 400 | > 400 | 
10 | COc1ccc(/C=C2\CC/C(=C\c3ccc([N+](=O)[O-])cc3)C2=O)cc1 | > 400 | 0.69 | 0.63 | 0.37 | 0.59 | ~1.3 | > 400 | 63 | > 400 | > 400 | > 400 | > 400 | 
11 | O=C1/C(=C/c2ccc([N+](=O)[O-])cc2)CCC/C1=C\c1ccc2c(c1)OCO2 | > 400 | 1.23 | 0.67 | 0.59 | 0.91 | ~1.2 | > 400 | 308 | 189 | 391 | > 400 | 330 | 
12 | O=C1/C(=C/c2ccc(Cl)cc2)CCC/C1=C\c1ccc([N+](=O)[O-])cc1 | 15 | 0.94 | 0.6 | 0.53 | 1.16 | 46 | 4.1 | 1.5 | 4.6 | 345 | 191 | 332 | 
13 | COc1cc(/C=C2\CC/C(=C\c3ccc([N+](=O)[O-])cc3)C2=O)cc(OC)c1OC | > 400 | 6.62 | 1.96 | 1.28 | 3.06 | ~1 | > 400 | > 400 | > 400 | > 400 | > 400 | > 400 | 
14 | COc1cc(/C=C2\CCC/C(=C\c3ccc([N+](=O)[O-])cc3)C2=O)cc(OC)c1OC | 8.3 | 75.1 | 7.43 | 4.38 | 15.6 | 95 | 1.1 | 0.76 | 4.7 | 347 | 336 | 378 | 
15 | COc1ccc(/C=C2\Cc3ccccc3/C(=C\c3ccc([N+](=O)[O-])cc3)C2=O)cc1 | 47 | 7.68 | 2.22 | 4.3 | 4.36 | > 17 | 4.4 | 11 | 32 | > 400 | > 400 | > 400 | 
16 | COc1ccc(/C=C2\CCC/C(=C\c3ccc([N+](=O)[O-])cc3)C2=O)cc1OC | 13 | 47.3 | 6.12 | 4.62 | 20.4 | 13 | 4.3 | 2.3 | 4.4 | 82 | 53 | 95 | 
17 | O=C1/C(=C/c2ccc(O)cc2)Cc2ccccc2/C1=C\c1ccc([N+](=O)[O-])cc1 | 11 | 39.3 | 1.99 | 11.7 | 135 | 12 | 2.5 | 5.2 | 14 | 113 | 85 | 75 | 
18 | COc1cc(/C=C2/C(=O)/C(=C/c3ccc([N+](=O)[O-])cc3)c3ccccc32)cc(OC)c1OC | > 400 |  |  |  |  | ~0.6 | 318 | 221 | > 400 | 153 | 89 | > 400 | 
